{
  "source": "paper PMC2854536",
  "about": "(Clinical cancer research : an official journal of the …, 2009)",
  "molecules": {"B1": {"name": "PEDF: Pigment epithelial-derived factor, native protein, a potent angiogenesis inhibitor (protein, UniProt P36955 20-418, looked up)", "Pigment epithelium-derived …": "QNPASPPEEGSPDPDSTGALVEEEDPFFKVPVNKLAAAVSNFGYDLYRVRSSTSPTTNVLLSPLSVATALSALSLGAEQRTESIIHRALYYDLISSPDIHGTYKELLDTVTAPQKNLKSASRIVFEKKLRIKSSFVAPLEKSYGTRPRVLTGNPRLDLQEINNWVQAQMKGKLARSTKEIPDEISILLLGVAHFKGQWVTKFDSRKTSLEDFYLDEERTVRVPMMSDPKAVLRYGLDSDLSCKIAQLPLTGSMSIIFFLPLKVTQNLTLIEESLTSEFIHDIDRELKTVQAVLTVPKLKLSYEGEVTKSLQEMKLQSLFDSPDFSKITGKPIKLTQVEHRAGFEWNEDGAGTTPSPGLQPAHLTFPLDYHLNQPFIFVLRDTDTGALLFIGKILDPRGP"}},
  "key": {"endothelial cells": {"tested_on": "endothelial cells", "assay": "Cytotoxicity in a 4-hour assay", "assay_type": "cell-based, Human", "details": "P14 at concentrations above 10 nM, data not shown"}, "[1]": {"tested_on": "bFGF-induced angiogenesis", "assay": "Matrigel plug assay", "assay_type": "in vivo, nude mice", "details": "Matrigel plug with bFGF (Fig. 3C bottom)"}, "CD95": {"tested_on": "CD95", "assay": "Immunohistochemistry of Matrigel plug vasculature, CD95", "assay_type": "in vivo, nude mice", "details": "Matrigel plugs with bFGF (Fig. 6A)"}, "[2]": {"tested_on": "bFGF/VEGF-induced angiogenesis", "assay": "Directed In Vivo Angiogenesis Assay", "parameters": "species or system nude mice", "in_short": "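Angioreactors filled with basement membrane extract holding bFGF/VEGF mix plus test peptide, or peptide alone, implanted subcutaneously in both flanks of nude mice, four per animal. PEDF 20 nM and 34-mer 100 nM served as controls. Recovered cells were FITC-lectin labelled and fluorescence read as relative EC invasion. Three independent experiments, normalised to negative control, averaged.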"}, "HMVEC cells": {"tested_on": "HMVEC cells", "assay": "Endothelial cell apoptosis, TUNEL assay", "assay_type": "cell-based, Human", "details": "overnight, 0.2% FBS, no bFGF, PEDF 10 nM, 34-mer 100 nM (Fig. 2C)", "in_short": "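Confluent HMVECs (passages 6–9) on coverslips were treated overnight with test peptide in MCDB131 with 0.2% FBS, with or without bFGF 20 ng/ml. PEDF 10 nM and 34-mer 100 nM were controls. TUNEL staining with propidium iodide counterstain. In 3–5 10X fields, TUNEL-positive and total PI-positive cells were counted to give % apoptotic cells.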"}},
  "data": [
    {"molecule": "P23: PEDF-derived peptide, residues 34–57, acetylated at the N-terminus and amidated at the C-terminus (Ac-DSTGALVEEEDPFFKVPVNKLAAA-NH2; UniProt P36955 34-57, looked up, fragment)", "values": [
      {"measurement": "cytotoxicity", "setting": "endothelial cells", "value": "no cytotoxic activity"}
    ]},
    {"molecule": "34-mer: PEDF anti-angiogenic N-terminal surface epitope, amino acid residues 24–57; parental peptide (SPPEEGSPDPDSTGALVEEEDPFFKVPVNKLAAA; UniProt P36955 24-57, looked up, fragment)", "values": [
      {"measurement": "EC apoptosis by in situ TUNEL", "setting": "[1]", "value": "induced significant levels of EC apoptosis"},
      {"measurement": "CD95 staining of microvessels", "setting": "CD95", "value": "majority of the microvessels stained positive"}
    ]},
    {"molecule": "P14: PEDF-derived peptide, residues 43–57 of PEDF molecule, acetylated at the N-terminus and amidated at the C-terminus (Ac-EDPFFKVPVNKLAAA-NH2; UniProt P36955 43-57, looked up, fragment)", "values": [
      {"measurement": "cytotoxicity", "setting": "endothelial cells", "value": "slightly cytotoxic"},
      {"measurement": "angiogenic activity of the peptide alone", "setting": "[2]; DIVAA, without bFGF/VEGF, P<0.05", "value": "pro-angiogenic"}
    ]},
    {"molecule": "B1", "values": [
      {"measurement": "effect on stress-induced apoptosis in low serum", "setting": "HMVEC cells", "value": "no effect"},
      {"measurement": "level of vascularization reached", "setting": "[2]; DIVAA with bFGF/VEGF mix, P=0.006 (PEDF) and 0.01 (P18)", "value": "to the level of BME"}
    ]}
  ]
}
